Screening results from PubChem.
Hits are enriched below; roughly 3% of the tested compounds scored in any of these assays.
CHRM4 antagonist: blocks acetylcholine activation of human M4 receptor; P08173; CHO-hM4 cells, ACh EC80, Fluo-8 calcium fluorescence; inhibition, % at 3 µM; hit rate 0.73% among 360,000; AID 624125;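 active means inhibition above its plate's cutoff, the mean inhibition of sample wells plus 3 SD, cut at about 27% in these data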;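 further: 0% = acetylcholine EC80 with DMSO and 100% = DMSO without agonist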
TAAR1 antag: human TAAR1 antagonism; Q96RJ0; CHO RD-HGA16 TAAR1, Fluo-8 calcium fluorescence, antagonist; inhibition, % at 3 µM; hit rate 1.5% among 360,000;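 active means inhibition above a per-plate cutoff, the mean inhibition of test compounds on that plate plus 3 SD, cut at about 49% in these data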;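 further: 0% = DMSO plus EC80 beta-PEA response and 100% = DMSO alone without agonist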
Target sequence (Q96RJ0 whole entry, looked up): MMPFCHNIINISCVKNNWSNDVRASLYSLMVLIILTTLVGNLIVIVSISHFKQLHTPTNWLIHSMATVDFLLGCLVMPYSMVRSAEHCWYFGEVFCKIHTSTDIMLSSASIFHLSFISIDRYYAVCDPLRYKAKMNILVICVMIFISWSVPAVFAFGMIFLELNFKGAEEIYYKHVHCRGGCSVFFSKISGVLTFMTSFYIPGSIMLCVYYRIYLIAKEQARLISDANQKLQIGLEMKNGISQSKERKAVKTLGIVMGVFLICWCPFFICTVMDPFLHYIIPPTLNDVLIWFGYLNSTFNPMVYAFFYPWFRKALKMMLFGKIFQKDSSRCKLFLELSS
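Material: RD-HGA16 CHO cells with stable hTAAR1 and Gα16; Dosing: single nominal final test compound concentration of 3 µM; Schedule: seeding 17-24 h prior, 75-min 37 °C, 30-min RT dye loading; Detection: kinetic Fluo-8 calcium fluorescence measurement; Measure: % inhibition from peak post-agonist over basal fluorescence ratio; Benchmarks: vehicle and agonist controls.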
TAAR1 agonist: agonists of human TAAR1; Q96RJ0; CHO RD-HGA16 TAAR1, Fluo-8 calcium fluorescence; vehicle wells 0%, saturating PEA agonist 100%; activation, % at 3 µM; hit rate 0.99% among 360,000; AID 624467;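 active means activation above the mean activation of all test compounds in the run plus 3 SD, cut at about 38% in these data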
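Assay system – CHO-derived RD-HGA16 cells with stable Gα16 and human TAAR1 · Compound dosing – one-point dosing at 3 µM (nominal) · Incubation – 17-24 h seeding, 75 min 37 °C dye, 30 min RT · Measured by – kinetic Fluo-8 calcium fluorescence · Control set – DMSO vehicle as 0%, PEA at EC100 as 100% · Repeats – single well for each compound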
M4 PAM: CHRM4 positive allosteric modulation | CHO-K1 hM4/Gqi5, Fluo-8 calcium fluorescence, ACh EC20; 0% = ACh EC20, 100% = maximal ACh | hit rate 0.4% among 360,000 | activation, % at 3 µM | P08173;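 active means activation above its plate's cutoff, the mean activation of sample wells plus 3 SD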
M4 ag: CHRM4 agonism in calcium assay; CHO-K1 hM4/Gqi5, Fluo-8 calcium fluorescence; vehicle 0%, full acetylcholine response 100%; hit rate 0.14% among 360,000; activation, % at 3 µM; P08173;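 active means activation above the run mean over all test wells plus 3 SD, cut at about 32% in these data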;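 further: peak over basal fluorescence ratio per well then scaled between controls; 0% = DMSO wells and 100% = acetylcholine at EC100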
nonsel antag count: counter-screen for TAAR1 antagonists: nonselective antagonists. shares compounds with TAAR1 antag. counterscreen cell line, calcium fluorescence, antagonist mode. inhibition, % at 3 µM. hit rate 77% among 2,400. AID 651780; in the data active means inhibition above about 22%;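 further: CHO-Ga16 host cells stimulated with ATP at an EC80 level; 0% = agonist EC80 plus vehicle and 100% = vehicle without agonist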
TAAR1 ant conf: confirmation of human TAAR1 antagonists; TAAR1-expressing cells, fluorescence antagonist read-out; inhibition, % at 3 µM; hit rate 40% among 2,400; shares compounds with TAAR1 antag; AID 651785; in the data active means inhibition above about 49%;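 further: CHO-Ga16 host cells challenged with agonist PEA near its EC80; 0% = agonist at EC80 plus vehicle and 100% = vehicle with no agonist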
Ga16 nonsel ag: nonselective Ga16 agonism, counter-screen. hit rate 18% among 2,400. Ga16-expressing cells, calcium fluorescence, agonist counterscreen. shares compounds with TAAR1 antag. activation, % at 3 µM. AID 651953; in the data active means activation above about 12%;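 further: 0% = vehicle wells and 100% = saturating stimulus response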
TAAR1 ag count: activates human TAAR1 in antagonist counter-screen. shares compounds with TAAR1 antag. hTAAR1 cell line, fluorescence activation, agonist mode. activation, % at 3 µM. hit rate 2% among 2,400. AID 651955; in the data active means activation above about 37%;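 further: CHO cells stably expressing TAAR1 with calcium dye readout; 0% = DMSO vehicle and 100% = full agonist response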
Numbers without * were called inactive; x = no result given.

SMILES | CHRM4 antagonist | TAAR1 antag | TAAR1 agonist | M4 PAM | M4 ag | others
O=C(COC(=O)/C=C/c1cn(-c2ccccc2)nc1-c1ccc2c(c1)OCCO2)NC1CCS(=O)(=O)C1 (stereo unspecified) | -7 | 87* | 14 | -12 | 4 | nonsel antag count=40*;TAAR1 ant conf=55*;Ga16 nonsel ag=8;TAAR1 ag count=7
CC(=O)Nc1ccc(S(=O)(=O)N(Cc2ccco2)Cc2cc3ccccc3[nH]c2=O)cc1 | -5 | 73* | 19 | -6 | 26 | nonsel antag count=27*;TAAR1 ant conf=57*;Ga16 nonsel ag=9;TAAR1 ag count=11
CN(C)CCCNCCCNC(=O)c1ccccn1 | 4 | 0 | 1 | 4 | 1
CCc1c(-c2ccc(OC)c(OC)c2)ncn1CCc1ccccc1OC | x | 7 | 32 | x | x
CC(C)(C)c1ccc(CNc2ccc([N+](=O)[O-])cn2)cc1 | 6 | 68* | 1 | -11 | 0 | nonsel antag count=14;TAAR1 ant conf=39;Ga16 nonsel ag=12*;TAAR1 ag count=16
O=C(NC1CCCC1)[C@@H]1CCCN1C(=O)[C@@H](NS(=O)(=O)c1ccc(F)cc1F)C1CCCCC1 | x | -41 | 6 | x | x
C[C@H]1CN([C@@H](C)CO)C(=O)CCCn2nncc2CO[C@H]1CN(C)C(=O)NC1CCCCC1 | -9 | -9 | 2 | 0 | 0
COC(=O)c1ccc(CN2CCCC(CO)(Cc3ccccc3F)C2)cc1 (stereo unspecified) | 7 | -3 | 3 | -13 | 4
CC(/C=C(\NC(=O)c1ccccc1)C(=O)N=Nc1c(O)[nH]c2ccc(C)cc12)=C\c1ccccc1 | 17 | 65* | 11 | -5 | 11 | nonsel antag count=20;TAAR1 ant conf=47;Ga16 nonsel ag=7;TAAR1 ag count=5
COc1cc(OC)cc(C(=O)Nc2nc(CC(=O)NCCc3ccccc3)cs2)c1 | -9 | 33 | 5 | -9 | 15
Cc1ccc(NC(=O)N2CCc3ccccc3C2)cc1C | -8 | 16 | 31 | -4 | 0
CC(=O)Nc1ccc(Nc2nc(-c3ccccc3)nc3ccccc23)cc1 | -4 | 59* | 21 | -6 | 13 | nonsel antag count=34*;TAAR1 ant conf=56*;Ga16 nonsel ag=8;TAAR1 ag count=6
CC1CCN(C(=O)c2ccc(N(C)S(C)(=O)=O)cc2)CC1 | 3 | 107* | 5 | 1 | 0 | nonsel antag count=-3;TAAR1 ant conf=-4;Ga16 nonsel ag=3;TAAR1 ag count=5
C[C@H](CO)N1C[C@H](C)[C@H](CN(C)C(=O)c2ccccc2F)Oc2ncc(Br)cc2C1=O | -13 | 10 | 1 | 10 | 0
O=C(OCC(=O)N1CCN(C(=O)c2ccco2)CC1)c1cc(-c2ccccc2)nc2ccccc12 | 21 | 57* | 8 | -3 | 13 | nonsel antag count=26*;TAAR1 ant conf=36;Ga16 nonsel ag=6;TAAR1 ag count=0
COC(=O)C1=C(C)N(Cc2cccc(C(F)(F)F)c2)C(=NCc2cc(OC)c(OC)c(OC)c2)NC1CCc1ccccc1 (stereo unspecified) | x | -11 | 17 | x | x
COc1cc(C=O)ccc1OCC(=O)Nc1cccc(S(=O)(=O)N(C)c2ccccc2)c1 | 1 | 63* | 13 | -12 | 18 | nonsel antag count=35*;TAAR1 ant conf=54*;Ga16 nonsel ag=9;TAAR1 ag count=8
Cc1ccc(NC(=S)N(CCCN2CCCC2)Cc2cccn2Cc2ccc(Cl)cc2)cc1Cl | -7 | -39 | 11 | -9 | 3
COc1cc2c(cc1OC)C1=C(C#N)CN(C3CCCCC3)CN1CC2 | -6 | 53* | 8 | -9 | 17 | nonsel antag count=23*;TAAR1 ant conf=34;Ga16 nonsel ag=10;TAAR1 ag count=7
O=C(NCc1ccc(F)cc1)c1cc(C2CCCN(C(=O)c3ccc4ccccc4c3)C2)on1 (stereo unspecified) | 4 | 27 | 2 | -4 | 4
COC(=O)C1=C(C)N(Cc2ccc(C(F)(F)F)cc2)C(=NCc2ccc3c(c2)OCO3)NC1c1cccc(Cl)c1 (stereo unspecified) | x | 49* | 29 | x | x | nonsel antag count=31*;TAAR1 ant conf=30;Ga16 nonsel ag=14*;TAAR1 ag count=34
Cc1noc(C)c1CSCC(=O)NCCN1C(=O)S/C(=C\c2ccccc2F)C1=O | 7 | 56* | 13 | -9 | 21 | nonsel antag count=35*;TAAR1 ant conf=54*;Ga16 nonsel ag=13*;TAAR1 ag count=12
CC(=O)c1c(C)[nH]c(C(=O)COC(=O)CN(C)S(=O)(=O)c2ccc(Cl)cc2)c1C | 2 | 53* | 23 | -15 | 14 | nonsel antag count=40*;TAAR1 ant conf=42;Ga16 nonsel ag=18*;TAAR1 ag count=11
COc1ccc(CCNC(=O)CCNC(=O)c2ccco2)cc1OC | -2 | -13 | 2 | 4 | 1
CC(C)C[C@H]1COc2cc(Br)ccc2S(=O)(=O)N1Cc1ccc(Cl)cc1 | x | -17 | 3 | x | x
SMILES | CHRM4 antagonist | TAAR1 antag | TAAR1 agonist | M4 PAM | M4 ag | others
CC(=O)n1cc([C@H]2C=C(C(=O)N3CCN(Cc4ccccc4)CC3)O[C@@H](OCc3ccc(CO)cc3)C2)c2ccccc21 | 20 | 69* | 27 | -10 | 15 | nonsel antag count=35*;TAAR1 ant conf=46;Ga16 nonsel ag=9;TAAR1 ag count=9
COc1cc2c(cc1NC(=O)COC(=O)Cn1cnc3ccccc31)oc1ccccc12 | -2 | 49* | 11 | 6 | 3 | nonsel antag count=18;TAAR1 ant conf=13;Ga16 nonsel ag=5;TAAR1 ag count=1
COc1ccc(S(=O)(=O)Cc2ccc(C(=O)N3CCN(c4ccc(Cl)cc4)CC3)o2)cc1 | -14 | 72* | 5 | -6 | 17 | nonsel antag count=33*;TAAR1 ant conf=36;Ga16 nonsel ag=9;TAAR1 ag count=7
Oc1ccc(C[C@H]2CNCCN2CCc2cc(C(F)(F)F)cc(C(F)(F)F)c2)cc1 | 0 | 8 | 28 | 7 | 4
Cc1ccc(C)c(OCCC(=O)OCC(=O)NCCNC(=O)COC(=O)CCOc2cc(C)ccc2C)c1 | 38* | 87* | 20 | -15 | 27 | nonsel antag count=48*;TAAR1 ant conf=68*;Ga16 nonsel ag=16*;TAAR1 ag count=18
O=C(NC(=S)Nc1ccccc1N1CCCC1)c1ccco1 | 9 | -9 | 6 | -6 | 0
COc1ccc(OC2C(=O)N(CCc3ccc(OC)c(OC)c3)C2c2ccc3c(c2)OCO3)cc1 (stereo unspecified) | -1 | 57* | 6 | -8 | 8 | nonsel antag count=22*;TAAR1 ant conf=24;Ga16 nonsel ag=5;TAAR1 ag count=1
CC(C)(C)S(=O)(=O)N1Cc2cc(CO)ccc2[C@H]1CCO | x | -12 | 3 | x | x
CCOC(=O)c1cc2c(=O)n3ccccc3nc2n(Cc2ccco2)c1=NC(=O)c1cccc(OC)c1 | -22 | 56* | 9 | 3 | 1 | nonsel antag count=25*;TAAR1 ant conf=33;Ga16 nonsel ag=4;TAAR1 ag count=2
CCCc1nc2c(Cl)cc(C(F)(F)F)cn2c1Cc1ccc(OC)cc1C | 11 | 2 | 0 | -6 | -2
Cc1ccc(-c2[nH]ncc2/C=N/n2c(COc3ccccc3)nc3ccccc3c2=O)cc1 | 0 | 66* | 10 | -6 | 10 | nonsel antag count=33*;TAAR1 ant conf=53*;Ga16 nonsel ag=7;TAAR1 ag count=7
COc1ccc(OC)c(NC(=O)c2sc3ncnc(N4CCN(c5ccccn5)CC4)c3c2C)c1 | -22 | x | x | 19* | 1
CN(c1ccccc1)S(=O)(=O)c1cccc(NC(=O)c2nn(C)c(=O)c3ccccc23)c1 | 13 | 59* | 10 | -12 | 16 | nonsel antag count=25*;TAAR1 ant conf=41;Ga16 nonsel ag=6;TAAR1 ag count=6
O=C1c2ccccc2C(c2nnnn2-c2ccc3c(c2)OCCO3)N1CCCN1CCOCC1 (stereo unspecified) | -5 | -1 | 2 | 6 | 1
COc1cccc2cc(-c3cc(=O)oc4ccc(O)cc34)oc12 | -3 | 50* | 5 | -4 | 7 | nonsel antag count=17;TAAR1 ant conf=24;Ga16 nonsel ag=4;TAAR1 ag count=1
CC1(C(=O)Nc2cccc(Oc3ccccc3)c2)CCN1C1Cc2ccccc2C1 (stereo unspecified) | -3 | -11 | 2 | -8 | 0
